From ChEMBL document CHEMBL1132299, “Phosphinic pseudo-tripeptides as potent inhibitors of matrix metalloproteinases: a structure-activity study” (J Med Chem, 1999) come the findings set out here.

Experiment [1] deals with T1, Matrilysin (Homo sapiens) (UniProt P09237).
T1 sequence (whole entry): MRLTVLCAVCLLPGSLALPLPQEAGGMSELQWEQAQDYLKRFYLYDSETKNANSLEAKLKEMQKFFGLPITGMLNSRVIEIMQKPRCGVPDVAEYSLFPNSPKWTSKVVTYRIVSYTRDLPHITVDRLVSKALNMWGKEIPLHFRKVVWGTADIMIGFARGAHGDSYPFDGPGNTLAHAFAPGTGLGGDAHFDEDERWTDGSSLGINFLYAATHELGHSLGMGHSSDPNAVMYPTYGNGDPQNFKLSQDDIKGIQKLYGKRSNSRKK
Briefly: (§1) Inhibition of Matrix metalloprotease-7 Matrilysin. An outline of the steps:
(§2)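 Catalytic domains of human MMP-14 and MMP-7 were expressed in E. coli BL21 DE3 pLysS. Buffer 50 mM Tris/HCl pH 6.8, 10 mM CaCl2, 25 °C; 0.2–5 nM enzyme; 6 µM Mca-Pro-Leu-Gly-Leu-Dpa-Ala-Arg-NH2 read by fluorescence (ex 340, em 400 nm) for 30 min. Km: MMP-14 21, MMP-7 67 µM. Five inhibitor concentrations in triplicate; Ki by Horovitz–Levitski method.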

The target of experiment [2] is T2, Stromelysin-3 (Mus musculus, UniProt Q02853).
T2 sequence (Q02853 whole entry): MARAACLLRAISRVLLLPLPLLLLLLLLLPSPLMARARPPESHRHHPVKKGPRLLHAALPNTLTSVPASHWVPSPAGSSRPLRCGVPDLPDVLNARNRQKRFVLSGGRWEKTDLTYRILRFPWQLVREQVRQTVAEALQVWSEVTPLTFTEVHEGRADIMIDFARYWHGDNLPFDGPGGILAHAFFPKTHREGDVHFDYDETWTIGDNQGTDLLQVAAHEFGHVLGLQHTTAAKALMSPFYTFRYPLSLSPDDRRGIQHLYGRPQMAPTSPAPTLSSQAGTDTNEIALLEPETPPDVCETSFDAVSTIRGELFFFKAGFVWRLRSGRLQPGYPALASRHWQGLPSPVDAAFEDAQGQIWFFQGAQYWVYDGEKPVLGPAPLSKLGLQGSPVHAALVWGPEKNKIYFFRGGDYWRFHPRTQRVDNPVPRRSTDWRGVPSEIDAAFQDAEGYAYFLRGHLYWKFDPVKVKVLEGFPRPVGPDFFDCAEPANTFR
Briefly: Binding affinity against matrix metalloprotease-11. The procedure, abridged:
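Mouse MMP-11 catalytic domain from E. coli BL21 DE3 pLysS, assayed in stirred quartz cuvettes in 50 mM Tris/HCl pH 6.8, 10 mM CaCl2 at 25 °C. Substrate was Mca-Pro-Leu-Ala-Cys(OMeBn)-Trp-Ala-Arg-Dpa-NH2 (Km 0.2 µM), with fluorescence read-out. Percent inhibition was measured in triplicate at five concentrations (20–80% range), and Ki was derived by the Horovitz–Levitski method.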

Experiment [3] concerns the target T3, Matrix metalloproteinase-9 (Homo sapiens, UniProt P14780). Put plainly: Binding affinity against matrix metalloprotease-9 (gelatinase-B). An outline of the steps:
(§3)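 Full-length human pro-MMP-2, -9 and -8 were expressed in NSO myeloma cells and activated with 4-aminophenylmercuric acetate just before use. Run at 25 °C in 50 mM Tris/HCl pH 6.8, 10 mM CaCl2, with 0.2–5 nM enzyme and 6 µM Mca-Pro-Leu-Gly-Leu-Dpa-Ala-Arg-NH2; fluorescence 340/400 nm, 30 min. Km: MMP-2 49, MMP-9 14, MMP-8 61 µM. Triplicate, five inhibitor levels; Ki by Horovitz–Levitski.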

Experiment [4] has as its target T4, Interstitial collagenase (Homo sapiens) (UniProt P03956).
T4 sequence (whole entry): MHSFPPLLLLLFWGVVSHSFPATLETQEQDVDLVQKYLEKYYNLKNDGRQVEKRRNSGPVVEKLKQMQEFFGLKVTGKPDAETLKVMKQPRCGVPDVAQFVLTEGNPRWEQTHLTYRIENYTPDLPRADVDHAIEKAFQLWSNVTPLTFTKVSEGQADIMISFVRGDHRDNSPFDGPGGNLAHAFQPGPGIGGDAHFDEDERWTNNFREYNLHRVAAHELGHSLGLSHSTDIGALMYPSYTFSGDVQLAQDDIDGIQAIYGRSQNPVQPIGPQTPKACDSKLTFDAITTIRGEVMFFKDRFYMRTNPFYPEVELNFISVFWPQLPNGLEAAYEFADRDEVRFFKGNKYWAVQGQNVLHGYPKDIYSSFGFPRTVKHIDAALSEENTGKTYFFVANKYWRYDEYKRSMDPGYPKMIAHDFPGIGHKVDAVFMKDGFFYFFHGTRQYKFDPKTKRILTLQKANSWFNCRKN
Put plainly: (§4) Inhibition of matrix metalloprotease-1. The following applies: concentration not given here. The procedure, abridged: (§5)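 Human full-length pro-MMP-1 was expressed in NSO myeloma cells and activated just before use with trypsin (10 µg/mL, 25 min, 25 °C), then BPTI (100 µg/mL). Assay: 50 mM Tris/HCl pH 6.8, 10 mM CaCl2, 25 °C, 0.2–5 nM enzyme, 6 µM Mca-Pro-Leu-Gly-Leu-Dpa-Ala-Arg-NH2, fluorescence 340/400 nm over 30 min. Km 100 µM. Triplicate inhibition at five concentrations (20–80% range) gave Ki by the Horovitz–Levitski method.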

Experiment [5] concerns the target Matrix metalloproteinase-14 (Homo sapiens, UniProt P50281). Briefly: Binding affinity against matrix metalloprotease-14 MTI-MMP. An outline of the steps: as §2
Experiment [6] has as its target Neutrophil collagenase (Homo sapiens, UniProt P22894). Briefly: Inhibition of matrix metalloprotease-8. The procedure, abridged: as §3
Experiment [7] has as its target T5, 72 kDa type IV collagenase (Homo sapiens, UniProt P08253). Put plainly: Binding affinity against matrix metalloprotease-2 (gelatinase-A). The procedure, abridged:
as §3
Target sequence in this assay (P08253 whole entry): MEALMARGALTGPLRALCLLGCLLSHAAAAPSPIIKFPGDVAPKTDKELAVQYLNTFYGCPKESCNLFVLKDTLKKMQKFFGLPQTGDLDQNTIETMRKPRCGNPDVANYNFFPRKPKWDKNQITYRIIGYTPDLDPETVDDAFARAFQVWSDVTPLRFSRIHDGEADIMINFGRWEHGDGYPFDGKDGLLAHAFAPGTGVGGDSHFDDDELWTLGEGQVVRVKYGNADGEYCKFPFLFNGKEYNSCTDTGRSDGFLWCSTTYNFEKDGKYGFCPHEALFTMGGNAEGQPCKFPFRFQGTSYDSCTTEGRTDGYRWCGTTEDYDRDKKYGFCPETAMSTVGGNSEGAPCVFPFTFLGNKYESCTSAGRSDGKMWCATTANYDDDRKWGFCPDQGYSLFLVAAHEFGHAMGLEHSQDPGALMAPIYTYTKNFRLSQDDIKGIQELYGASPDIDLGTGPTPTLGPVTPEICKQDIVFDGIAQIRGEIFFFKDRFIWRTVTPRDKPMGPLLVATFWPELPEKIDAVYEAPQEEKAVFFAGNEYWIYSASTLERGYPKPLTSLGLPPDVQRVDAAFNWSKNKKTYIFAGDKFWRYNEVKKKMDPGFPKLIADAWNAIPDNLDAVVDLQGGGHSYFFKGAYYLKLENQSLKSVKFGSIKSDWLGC

Experiment [8] has as its target T4, Interstitial collagenase (Homo sapiens). Briefly: Inhibition of matrix metalloprotease-1 at 5 uM.
In experiment [9] the target is T6, Matrilysin (Homo sapiens, UniProt P09237).
T6 sequence (P09237 whole entry): T1 sequence (whole entry)
Described as §1. An outline of the steps:
as §2

Experiment [10] concerns the target T7, Stromelysin-3 (Mus musculus) (UniProt Q02853).
T7 sequence (whole entry): T2 sequence (Q02853 whole entry)
Briefly: Inhibition of MMP-11, stromelysin-3 at 1 uM.

For experiment [11], the target named is T1, Matrilysin (Homo sapiens). Put plainly: In vitro inhibition of MMP-7 at 2 uM.
In experiment [12] the target is T4, Interstitial collagenase (Homo sapiens). Briefly: In vitro inhibition of MMP-1 at 2 uM.
The target of experiment [13] is T5, 72 kDa type IV collagenase. Briefly: Inhibition of MMP-2 gelatinase-A at 2 uM.
Target sequence in this assay (P08253 110-660 limits assumed): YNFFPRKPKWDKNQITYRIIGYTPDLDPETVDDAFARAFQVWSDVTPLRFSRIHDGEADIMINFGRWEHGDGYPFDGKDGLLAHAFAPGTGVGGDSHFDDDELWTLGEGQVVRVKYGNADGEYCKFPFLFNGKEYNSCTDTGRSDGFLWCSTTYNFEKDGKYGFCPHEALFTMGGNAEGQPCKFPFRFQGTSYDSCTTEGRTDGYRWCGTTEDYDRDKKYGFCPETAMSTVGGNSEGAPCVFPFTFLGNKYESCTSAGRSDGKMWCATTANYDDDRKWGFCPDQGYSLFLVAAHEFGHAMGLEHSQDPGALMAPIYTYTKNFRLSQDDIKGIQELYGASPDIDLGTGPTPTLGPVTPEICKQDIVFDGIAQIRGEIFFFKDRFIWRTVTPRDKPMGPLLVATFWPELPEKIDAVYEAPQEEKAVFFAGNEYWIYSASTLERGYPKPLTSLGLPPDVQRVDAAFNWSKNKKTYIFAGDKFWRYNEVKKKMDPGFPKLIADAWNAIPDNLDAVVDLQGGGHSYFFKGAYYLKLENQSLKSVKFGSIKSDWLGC
Experiment [14] has as its target T3, Matrix metalloproteinase-9. Briefly: Inhibition of Matrix metalloprotease-9, gelatinase-B at 2 uM.
Experiment [15] concerns the target T8, Interstitial collagenase (Homo sapiens, UniProt P03956).
T8 sequence (P03956 whole entry): T4 sequence (whole entry)
Described as §4. The procedure, abridged:
as §5

T3 sequence (P14780 whole entry): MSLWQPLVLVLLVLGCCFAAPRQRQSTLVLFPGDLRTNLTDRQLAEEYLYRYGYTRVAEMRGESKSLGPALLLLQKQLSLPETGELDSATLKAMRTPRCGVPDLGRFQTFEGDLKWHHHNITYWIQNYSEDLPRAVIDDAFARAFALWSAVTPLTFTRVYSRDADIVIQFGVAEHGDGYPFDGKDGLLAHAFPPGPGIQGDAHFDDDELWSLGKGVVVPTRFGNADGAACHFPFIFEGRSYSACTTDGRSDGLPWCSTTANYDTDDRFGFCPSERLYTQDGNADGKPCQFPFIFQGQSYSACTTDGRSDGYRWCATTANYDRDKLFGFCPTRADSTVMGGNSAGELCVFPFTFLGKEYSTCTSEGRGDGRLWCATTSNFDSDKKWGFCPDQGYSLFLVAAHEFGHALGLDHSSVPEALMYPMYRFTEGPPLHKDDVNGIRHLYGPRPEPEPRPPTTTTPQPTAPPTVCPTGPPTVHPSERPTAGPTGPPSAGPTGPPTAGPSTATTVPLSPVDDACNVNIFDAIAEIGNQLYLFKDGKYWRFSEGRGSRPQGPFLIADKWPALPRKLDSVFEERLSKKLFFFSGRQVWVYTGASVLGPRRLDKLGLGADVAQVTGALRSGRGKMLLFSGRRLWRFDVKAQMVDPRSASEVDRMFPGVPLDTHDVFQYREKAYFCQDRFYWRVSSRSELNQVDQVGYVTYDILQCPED
Sequence of Neutrophil collagenase (P22894 whole entry): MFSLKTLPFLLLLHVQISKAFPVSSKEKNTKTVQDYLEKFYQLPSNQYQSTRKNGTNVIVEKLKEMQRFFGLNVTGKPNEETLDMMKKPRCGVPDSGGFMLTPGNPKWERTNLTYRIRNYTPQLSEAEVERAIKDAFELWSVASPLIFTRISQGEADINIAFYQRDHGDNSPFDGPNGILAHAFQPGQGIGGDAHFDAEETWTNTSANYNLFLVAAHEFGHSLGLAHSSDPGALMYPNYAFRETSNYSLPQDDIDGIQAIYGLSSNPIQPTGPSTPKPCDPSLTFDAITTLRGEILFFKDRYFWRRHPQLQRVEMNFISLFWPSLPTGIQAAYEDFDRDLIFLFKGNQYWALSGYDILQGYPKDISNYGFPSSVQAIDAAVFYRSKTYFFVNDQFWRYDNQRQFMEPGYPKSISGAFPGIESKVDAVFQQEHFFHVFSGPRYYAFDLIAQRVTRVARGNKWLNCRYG

As a reminder, the inhibition is the percentage by which the read-out fell short of the control. Low readings indicate a response near the control, high ones a response far below the control. By Ki is commonly meant the equilibrium dissociation constant of an inhibitor or competing ligand from its target. Higher therefore signals lower affinity. Regarding `CC(C)CC(NC(=O)OCc1ccccc1)C(=O)NC(Cc1ccccc1)P(=O)(O)CC(CCCc1ccccc1)C(=O)NC(Cc1c[nH]c2ccccc12)C(N)=O` (stereo unspecified), the inhibition in experiment [1] was 45%; in [4], 32%. Moreover, the Ki was found to be 0.006 µM in [2]; 0.022 µM in [3]; 0.053 µM in experiment [5]; 0.007 µM in [6]; 0.04 µM in experiment [7].
`NC(=O)C(Cc1c[nH]c2ccccc12)NC(=O)C(Cc1ccc2ccccc2c1)CP(=O)(O)C(Cc1ccccc1)NC(=O)OCc1ccccc1` (stereo unspecified) came in with an inhibition in experiment [8] of 0%. For the same compound, the inhibition constant Ki in [2] was 0.074 µM; in [3], 0.675 µM; in experiment [5], 1.35 µM; in [6], 0.23 µM; in experiment [9], 1.8 µM; in experiment [7], 0.33 µM.
On to `CC(NC(=O)C(CCCc1ccccc1)CP(=O)(O)C(Cc1ccccc1)NC(=O)OCc1ccccc1)C(N)=O` (stereo unspecified), for which the inhibition came to 20% in experiment [10]; 0% in [11]; 9% in experiment [12]; 31% in experiment [13]; 45% in experiment [14].
Regarding `NC(=O)C(Cc1c[nH]c2ccccc12)NC(=O)C(CCCc1ccccc1)CP(=O)(O)C(Cc1ccccc1)NC(=O)c1ccc2ccccc2n1` (stereo unspecified), the Ki in experiment [2] is 0.0042 µM; in [3], 0.013 µM; in experiment [15], 0.34 µM; in experiment [5], 0.06 µM; in experiment [6], 0.005 µM; in experiment [9] it was 0.37 µM. The inhibition constant Ki in experiment [7] worked out at 0.019 µM.
